Test results reported in publication PMC10432377 (Journal of Applied Glycoscience, 2023).

Assays:
Assay type in all cases: biochemical, Lacticaseibacillus casei
Details in all cases: 80 mM sodium acetate pH 4.0, 37 °C
LBCZ_0230 [1] = experiment: D-galactose release, L-arabinose/D-galactose assay kit
Summary of the method: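 Recombinant C-terminally His6-tagged enzyme was expressed in E. coli BL21(DE3) and Ni²⁺-affinity purified. Lacto-N-biose I or galacto-N-biose at 0.1-2 mM was reacted with enzyme at 37 °C for 10 min. Reactions were stopped at 80 °C for 3 min and D-galactose was quantified. Km came from Michaelis-Menten nonlinear regression, as mean ± SD of three independent experiments.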

LBCZ_0230 [2] = experiment: o-nitrophenol release, A400
Summary of the method: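 The enzyme was C-terminally His6-tagged, expressed in E. coli BL21(DE3) and purified on Ni²⁺ affinity. Protein was quantified by amino acid analysis. o-Nitrophenyl β-D-galactopyranoside at 0.05-1 mM was incubated with enzyme at 37 °C for 10 min and stopped with 1 M Na₂CO₃. Released o-nitrophenol was read at A400. Km was fitted by nonlinear Michaelis-Menten regression from three independent experiments (mean ± SD).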

LBCZ_0230 [3] = experiment: p-nitrophenol release, A400
Summary of the method: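 Purified recombinant His6-tagged enzyme (E. coli BL21(DE3), Ni²⁺ column) was assayed on p-nitrophenyl β-D-galactopyranoside over 0.0125-0.5 mM. Incubation ran at 37 °C for 10 min and was quenched with 1 M Na₂CO₃. p-Nitrophenol was measured at A400. Km was obtained by nonlinear Michaelis-Menten fitting, as mean ± SD of three independent experiments.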

| Km (LBCZ_0230 [1]) [µM] | SMILES | further results |
| --- | --- | --- |
| 238 ± 5 | CC(=O)N[C@H]1C(O)O[C@H](CO)[C@@H](O)[C@@H]1O[C@@H]1O[C@H](CO)[C@H](O)[C@H](O)[C@H]1O (stereo partly shown) [LNB] | – |
| – | O=[N+]([O-])c1ccccc1O[C@@H]1O[C@H](CO)[C@H](O)[C@H](O)[C@H]1O [oNPGal] | Km (LBCZ_0230 [2]): 50.1 ± 2.3 µM |
| – | O=[N+]([O-])c1ccc(O[C@@H]2O[C@H](CO)[C@H](O)[C@H](O)[C@H]2O)cc1 [pNPGal] | Km (LBCZ_0230 [3]): 20.9 ± 1.3 µM |
| 707 ± 18 | CC(=O)N[C@H]1C(O)O[C@H](CO)[C@H](O)[C@@H]1O[C@@H]1O[C@H](CO)[C@H](O)[C@H](O)[C@H]1O (stereo partly shown) [GNB] | – |
